From ChEMBL document CHEMBL1909603, “Synthesis of novel N-(2-hydroxy-2-p-tolylethyl)-amide and N-(2-oxo-2-p-tolylethyl)-amide derivatives and their antidyslipidemic and antioxidant activity” (2011)

What was measured:
Assay type in all cases: functional
Rattus norvegicus [1] = assay: Antihyperlipidemic activity in Charles Foster rat assessed as reduction of triton WR-1339-induced plasma protein level at 100 mg/kg, po after 18 hrs; design: scale not given: the % may be the effect or the level left
Rattus norvegicus [2] = assay: Antihyperlipidemic activity in Charles Foster rat assessed as reduction of triton WR-1339-induced plasma phospholipid level at 100 mg/kg, po after 18 hrs; design: scale not given: the % may be the effect or the level left
Method in brief: (§1)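 Male Charles Foster rats (100–150 g), six per group. Triton WR-1339 400 mg/kg ip with simultaneous oral dosing at 100 mg/kg, given as a gum acacia (0.2% w/v) suspension in water. Diet was withdrawn. Vehicle went to the control and triton groups. At 18 h, under thiopentone anaesthesia, retro-orbital blood was taken into EDTA and spun at 4 °C. Plasma diluted 1:3 in saline. TC, TG and PL measured by enzymatic kits. Mean SD.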

Rattus norvegicus [3] = assay: Antihyperlipidemic activity in Charles Foster rat assessed as reduction of triton WR-1339-induced plasma triglyceride level at 100 mg/kg, po after 18 hrs; design: scale not given: the % may be the effect or the level left; method in brief: as §1
Rattus norvegicus [4] = assay: Antihyperlipidemic activity in Charles Foster rat assessed as reduction of triton WR-1339-induced plasma total cholesterol level at 100 mg/kg, po after 18 hrs; design: scale not given: the % may be the effect or the level left; method in brief: as §1
Rattus norvegicus [5] = assay: Antihyperlipidemic activity in Charles Foster rat assessed as reduction of triton WR-1339-induced plasma post heparin lipolytic activity assessed per mL of plasma at 100 mg/kg, po after 18 hrs; design: scale not given: the % may be the effect or the level left
Method in brief: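 Male Charles Foster rats (100–150 g), six per group. Triton WR-1339 400 mg/kg ip together with an oral 100 mg/kg dose in gum acacia suspension. Diet was withdrawn and vehicle controls were included. At 18 h, EDTA plasma was taken from retro-orbital blood. Post-heparin lipolytic activity was measured spectrophotometrically as nmol free fatty acid formed/h/ml plasma. Mean SD.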

[6] = Antioxidant activity assessed as xanthine-xanthine oxidase generated superoxide anion scavenging at 100 mg/ml after 30 mins by NBT reduction assay
Method in brief: (§2)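 Enzymic superoxide generation with xanthine, xanthine oxidase (0.04 U) and nitroblue tetrazolium in 100 mM phosphate buffer pH 8.2, with or without sample. Incubated at 37 °C for 30 min, then stopped with glacial acetic acid. Formazan read at 560 nm. Percent inhibition calculated using ε 7.2 × 10³ M/cm.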

[7] = Antioxidant activity assessed as xanthine-xanthine oxidase generated superoxide anion scavenging at 200 mg/ml after 30 mins by NBT reduction assay; method in brief: as §2
[8] = Antioxidant activity assessed as hydroxyl radical scavenging activity by measuring malondialdehyde formation at 200 mg/ml after 90 mins by thiobarbituric acid method
Method in brief: (§3)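 Non-enzymic hydroxyl radical generation: deoxyribose 2.8 mM, FeSO4 2 mM, sodium ascorbate 2.0 mM and H2O2 2.8 mM in 50 mM KH2PO4 pH 7.4, with or without sample. Incubated at 37 °C for 90 min alongside reference samples and reagent blanks. MDA measured spectrophotometrically by the thiobarbituric acid method.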

[9] = Antioxidant activity assessed as hydroxyl radical scavenging activity by measuring malondialdehyde formation at 100 mg/ml after 90 mins by thiobarbituric acid method; method in brief: as §3
[10] = Antioxidant activity against microsomal lipid peroxidation assessed as malondialdehyde formation at 100 mg/ml after 90 mins by thiobarbituric acid method
[11] = Antioxidant activity against microsomal lipid peroxidation assessed as malondialdehyde formation at 200 mg/ml after 90 mins by thiobarbituric acid method

What does the source list for Cc1ccc(C(=O)CNC(=O)Cc2ccc(F)cc2)cc1?
Activity (Rattus norvegicus [1]): 19%; Activity (Rattus norvegicus [2]): 15%; Activity (Rattus norvegicus [3]): 11%; Activity (Rattus norvegicus [4]): 14%; Activity (Rattus norvegicus [5]): 6%

Which Activity (Rattus norvegicus [1]) does the source give for Cc1ccc(C(O)CNC(=O)c2ccc(Cl)c([N+](=O)[O-])c2)cc1 (racemic) here?
Its Activity is 11%.

And the Activity (Rattus norvegicus [2])?
Its Activity is 7%.

And the Activity (Rattus norvegicus [3])?
The Activity was 11%.

And the Activity (Rattus norvegicus [4])?
The Activity was 5%.

And the Activity (Rattus norvegicus [5])?
Its Activity is 8%.

Which Activity [6] does the source give for COc1ccc([C@@H](O)CNC(=O)/C=C/c2ccccc2)cc1 [AEGELINE] here?
Its Activity is 19%.

And the Activity (Rattus norvegicus [1])?
Its Activity is 24%.

What about the Activity (Rattus norvegicus [2]) of the same compound?
Its Activity is 23%.

What about the Activity [7] of the same compound?
Its Activity is 25%.

And the Activity (Rattus norvegicus [3])?
The Activity was 22%.

And the Activity (Rattus norvegicus [4])?
The Activity was 24%.

What about the Activity [8] of the same compound?
Its Activity is 22%.

What about the Activity (Rattus norvegicus [5]) of the same compound?
Its Activity is 14%.

And the Activity [9]?
The Activity was 18%.

Which Activity (Rattus norvegicus [1]) does the source give for Cc1ccc(C(=O)CNC(=O)Cc2cccnc2)cc1 here?
The Activity was 7%.

What about the Activity (Rattus norvegicus [2]) of the same compound?
The Activity was 7%.

And the Activity (Rattus norvegicus [3])?
Its Activity is 5%.

And the Activity (Rattus norvegicus [4])?
Its Activity is 7%.

And the Activity (Rattus norvegicus [5])?
The Activity was 8%.

Which Activity [6] does the source give for Cc1ccc(C(=O)CNC(=O)/C=C/c2ccc(O)cc2)cc1 here?
Its Activity is 17%.

And the Activity [10]?
The Activity was 22%.

What about the Activity (Rattus norvegicus [1]) of the same compound?
Its Activity is 20%.

What about the Activity (Rattus norvegicus [2]) of the same compound?
Its Activity is 23%.

And the Activity [7]?
The Activity was 31%.

What about the Activity [11] of the same compound?
Its Activity is 29%.

And the Activity (Rattus norvegicus [3])?
The Activity was 21%.

What about the Activity (Rattus norvegicus [4]) of the same compound?
The Activity was 22%.

And the Activity [8]?
The Activity was 29%.

And the Activity (Rattus norvegicus [5])?
The Activity was 19%.

And the Activity [9]?
The Activity was 17%.

Which Activity [8] does the source give for OC[C@@H](O)[C@@H](O)[C@H](O)[C@H](O)CO here?
The Activity was 45%.

What does the source list for Cc1ccc(C(=O)CNC(=O)/C=C/c2ccc(Cl)c(Cl)c2)cc1?
Activity (Rattus norvegicus [1]): 13%; Activity (Rattus norvegicus [2]): 12%; Activity (Rattus norvegicus [3]): 12%; Activity (Rattus norvegicus [4]): 12%; Activity (Rattus norvegicus [5]): 6%

For Cc1ccc(C(=O)CNC(=O)CCc2cccnc2)cc1, which Activity [6] is on record?
The Activity was 24%.

And the Activity [10]?
The Activity was 19%.

What about the Activity (Rattus norvegicus [1]) of the same compound?
The Activity was 21%.

What about the Activity (Rattus norvegicus [2]) of the same compound?
Its Activity is 24%.

What about the Activity [7] of the same compound?
The Activity was 31%.

What about the Activity [11] of the same compound?
The Activity was 29%.

What about the Activity (Rattus norvegicus [3]) of the same compound?
The Activity was 22%.

And the Activity (Rattus norvegicus [4])?
The Activity was 24%.

And the Activity [8]?
Its Activity is 33%.

What about the Activity (Rattus norvegicus [5]) of the same compound?
The Activity was 20%.

And the Activity [9]?
The Activity was 19%.

With Cc1c(C)c2c(c(C)c1O)CC[C@@](C)(CCC[C@H](C)CCC[C@H](C)CCCC(C)C)O2 as the compound, how does the Activity [11] read?
The Activity was 63%.

Which Activity (Rattus norvegicus [1]) does the source give for Cc1ccc(C(O)CNC(=O)/C=C/c2ccc(O)cc2)cc1 (mixture of isomers) here?
The Activity was 8%.

What about the Activity (Rattus norvegicus [2]) of the same compound?
Its Activity is 9%.

What about the Activity (Rattus norvegicus [3]) of the same compound?
Its Activity is 9%.

And the Activity (Rattus norvegicus [4])?
The Activity was 7%.

What about the Activity (Rattus norvegicus [5]) of the same compound?
The Activity was 7%.

For Cc1ccc(C(O)CNC(=O)/C=C/c2ccc(Cl)c(Cl)c2)cc1 (racemic), which Activity (Rattus norvegicus [1]) is on record?
The Activity was 15%.

And the Activity (Rattus norvegicus [2])?
The Activity was 13%.

What about the Activity (Rattus norvegicus [3]) of the same compound?
The Activity was 14%.

And the Activity (Rattus norvegicus [4])?
The Activity was 16%.

And the Activity (Rattus norvegicus [5])?
The Activity was 14%.

What does the source list for Cc1ccc(C(O)CNC(=O)Cc2cccnc2)cc1 (racemic)?
Activity [6]: 17%; Activity [10]: 22%; Activity (Rattus norvegicus [1]): 23%; Activity (Rattus norvegicus [2]): 22%; Activity [7]: 31%; Activity [11]: 29%; Activity (Rattus norvegicus [3]): 25%; Activity (Rattus norvegicus [4]): 23%; Activity [8]: 29%; Activity (Rattus norvegicus [5]): 19%; Activity [9]: 17%

Which Activity (Rattus norvegicus [1]) does the source give for COc1cc(/C=C/C(=O)NCC(=O)c2ccc(C)cc2)ccc1O here?
Its Activity is 10%.

And the Activity (Rattus norvegicus [2])?
The Activity was 6%.

And the Activity (Rattus norvegicus [3])?
The Activity was 10%.

What about the Activity (Rattus norvegicus [4]) of the same compound?
Its Activity is 5%.

And the Activity (Rattus norvegicus [5])?
Its Activity is 13%.

For Cc1ccc(C(=O)CNC(=O)c2ccc(Cl)c([N+](=O)[O-])c2)cc1, which Activity (Rattus norvegicus [1]) is on record?
Its Activity is 9%.

And the Activity (Rattus norvegicus [2])?
The Activity was 5%.

What about the Activity (Rattus norvegicus [3]) of the same compound?
The Activity was 9%.

What about the Activity (Rattus norvegicus [4]) of the same compound?
The Activity was 4%.

And the Activity (Rattus norvegicus [5])?
The Activity was 8%.

Which results are given for Cc1ccc(C(=O)CNC(=O)/C=C/c2ccccc2O)cc1?
Activity (Rattus norvegicus [1]): 8%; Activity (Rattus norvegicus [2]): 10%; Activity (Rattus norvegicus [3]): 9%; Activity (Rattus norvegicus [4]): 11%; Activity (Rattus norvegicus [5]): 10%

Which Activity (Rattus norvegicus [1]) does the source give for COc1ccc(CC(=O)NCC(=O)c2ccc(C)cc2)cc1OC here?
The Activity was 14%.

What about the Activity (Rattus norvegicus [2]) of the same compound?
Its Activity is 14%.

What about the Activity (Rattus norvegicus [3]) of the same compound?
The Activity was 12%.

What about the Activity (Rattus norvegicus [4]) of the same compound?
The Activity was 10%.

And the Activity (Rattus norvegicus [5])?
Its Activity is 12%.

For Cc1ccc(C(O)CNC(=O)/C=C/c2ccccc2O)cc1 (mixture of isomers), which Activity (Rattus norvegicus [1]) is on record?
The Activity was 8%.

And the Activity (Rattus norvegicus [2])?
Its Activity is 7%.

What about the Activity (Rattus norvegicus [3]) of the same compound?
The Activity was 9%.

And the Activity (Rattus norvegicus [4])?
The Activity was 8%.

And the Activity (Rattus norvegicus [5])?
Its Activity is 5%.

What does the source list for Cc1ccc(C)c(OCCCC(C)(C)C(=O)O)c1 [GEMFIBROZIL]?
Activity (Rattus norvegicus [1]): 31%; Activity (Rattus norvegicus [2]): 36%; Activity (Rattus norvegicus [3]): 31%; Activity (Rattus norvegicus [4]): 33%; Activity (Rattus norvegicus [5]): 23%

Which results are given for Cc1ccc(C(=O)CNC(=O)/C=C/c2ccc(OS(=O)(=O)c3ccc(C)cc3)cc2)cc1?
Activity (Rattus norvegicus [1]): 6%; Activity (Rattus norvegicus [2]): 9%; Activity (Rattus norvegicus [3]): 4%; Activity (Rattus norvegicus [4]): 7%; Activity (Rattus norvegicus [5]): 7%

With Oc1ncnc2[nH]ncc12 as the compound, how does the Activity [7] read?
The Activity was 69%.

With Cc1ccc(C(=O)CNC(=O)c2cccnc2)cc1 as the compound, how does the Activity (Rattus norvegicus [1]) read?
Its Activity is 4%.

And the Activity (Rattus norvegicus [2])?
The Activity was 6%.

And the Activity (Rattus norvegicus [3])?
The Activity was 2%.

What about the Activity (Rattus norvegicus [4]) of the same compound?
Its Activity is 4%.

What about the Activity (Rattus norvegicus [5]) of the same compound?
Its Activity is 6%.

What does the source list for COc1cc(/C=C/C(=O)NCC(O)c2ccc(C)cc2)ccc1O (mixture of isomers)?
Activity [6]: 21%; Activity [10]: 19%; Activity (Rattus norvegicus [1]): 21%; Activity (Rattus norvegicus [2]): 22%; Activity [7]: 32%; Activity [11]: 23%; Activity (Rattus norvegicus [3]): 23%; Activity (Rattus norvegicus [4]): 24%; Activity [8]: 27%; Activity (Rattus norvegicus [5]): 21%; Activity [9]: 18%
